Data from ChEMBL document CHEMBL1145458, “Novel vanilloid receptor-1 antagonists: 1. Conformationally restricted analogues of trans-cinnamides” (J Med Chem, 2007).
Activity calls are given as the source filed them. The rule behind the calls is not given here.

Key:
[1] = biological target: T1, Transient receptor potential cation channel subfamily V member 1 (Homo sapiens, UniProt Q8NER1); test: Agonist activity at TRPV1 expressed in CHO cells; assay type: functional, cell-based
[2] = biological target: T2, Transient receptor potential cation channel subfamily V member 1 (Rattus norvegicus, UniProt O35433); test: Antagonist activity at rat TRPV1 expressed in CHO cells assessed as inhibition of acid-induced calcium influx; assay type: functional, cell-based
In short: (§1)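 CHO cells stably transfected with human or rat TRPV1 were preincubated with compound for 2 min at room temperature. After washout, uptake was read by scintillation counting. IC50 values come from inhibition curves, averaging at least two experiments run in triplicate.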

[3] = biological target: T2, Transient receptor potential cation channel subfamily V member 1; test: Antagonist activity at rat TRPV1 expressed in CHO cells assessed as inhibition of capsaicin-induced calcium influx; assay type: functional, cell-based
In short: (§2)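 Human or rat TRPV1-CHO cells were preincubated with compound for 2 min at room temperature in HBSS with 0.1 mg/mL BSA and 1 mM HEPES pH 7.4. Cells were washed and radioactivity counted. IC50 is the mean of at least two experiments, triplicate per concentration, ±SEM.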

[4] = biological target: T1, Transient receptor potential cation channel subfamily V member 1; test: Antagonist activity at human TRPV1 expressed in CHO cells assessed as inhibition of acid-induced calcium influx; assay type: functional, cell-based; in short: as §1
[5] = biological target: T1, Transient receptor potential cation channel subfamily V member 1; test: Antagonist activity at human TRPV1 expressed in CHO cells assessed as inhibition of capsaicin-induced calcium influx; assay type: functional, cell-based; in short: as §2
[6] = AUC (0-infinity) in Sprague-Dawley rat at 2 mg/kg, iv; assay type: ADME, organism-based; parameters: time infinity, dose 2 mg/kg, route intravenous; conditions: plasma
In short: (§3)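 Male Sprague-Dawley rats received a single intravenous dose of 2 mg/kg given as a solution in DMSO. Plasma AUC0-∞, clearance, Vss and t1/2 were derived. Values are means of n = 2 animals per study, or of four studies.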

[7] = Clearance in Sprague-Dawley rat at 2 mg/kg, iv; assay type: ADME, organism-based; parameters: dose 2 mg/kg, route intravenous; conditions: in vivo; in short: as §3
[8] = Volume of distribution at steady state in Sprague-Dawley rat at 2 mg/kg, iv; assay type: ADME, organism-based; parameters: dose 2 mg/kg, route intravenous; conditions: in vivo, read-out: Vss; in short: as §3
[9] = Half life in Sprague-Dawley rat at 2 mg/kg, iv; assay type: ADME, organism-based; parameters: dose 2 mg/kg, route intravenous; conditions: in vivo; in short: as §3
[10] = Cmax in Sprague-Dawley rat at 5 mg/kg, po; assay type: ADME, organism-based; parameters: dose 5 mg/kg, route oral; conditions: in vivo
In short: (§4)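 Sprague-Dawley rats were dosed orally at 5 mg/kg as a suspension in 5% Tween 80 in Oraplus. Cmax, tmax, AUC0-∞ and oral bioavailability were determined. Values are means of n = 2 animals per study, or of five studies.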

[11] = Tmax in Sprague-Dawley rat at 5 mg/kg, po; assay type: ADME, organism-based; parameters: dose 5 mg/kg, route oral; conditions: in vivo; in short: as §4
[12] = AUC (0-infinity) in Sprague-Dawley rat at 5 mg/kg, po; assay type: ADME, organism-based; parameters: time infinity, dose 5 mg/kg, route oral; conditions: plasma; in short: as §4
[13] = Bioavailability in Sprague-Dawley rat at 5 mg/kg, po; assay type: ADME, organism-based; conditions: in vivo; in short: as §4
[14] = test system: Rattus norvegicus; test: Blockade of capsaicin-induced hypothermic response in Sprague-Dawley rat at 40 mg/kg, po; assay type: functional, organism-based; parameters: dose 40 mg/kg
In short: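 Male Sprague-Dawley rats (175–250 g) had core temperature monitored by radiotelemetry, with a 30 min baseline. Compound or vehicle was given by oral gavage in OraPlus/5% Tween-80 (5 mL/kg), at 40 mg/kg p.o., n = 8 per group. After 90 min, capsaicin 10 mg/kg or vehicle was injected intraperitoneally.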

[15] = AUC (0-infinity) in Sprague-Dawley rat at 3 mg/kg, iv; assay type: ADME, organism-based; parameters: time infinity, dose 3 mg/kg, route intravenous; conditions: plasma

T1 sequence (Q8NER1 whole entry): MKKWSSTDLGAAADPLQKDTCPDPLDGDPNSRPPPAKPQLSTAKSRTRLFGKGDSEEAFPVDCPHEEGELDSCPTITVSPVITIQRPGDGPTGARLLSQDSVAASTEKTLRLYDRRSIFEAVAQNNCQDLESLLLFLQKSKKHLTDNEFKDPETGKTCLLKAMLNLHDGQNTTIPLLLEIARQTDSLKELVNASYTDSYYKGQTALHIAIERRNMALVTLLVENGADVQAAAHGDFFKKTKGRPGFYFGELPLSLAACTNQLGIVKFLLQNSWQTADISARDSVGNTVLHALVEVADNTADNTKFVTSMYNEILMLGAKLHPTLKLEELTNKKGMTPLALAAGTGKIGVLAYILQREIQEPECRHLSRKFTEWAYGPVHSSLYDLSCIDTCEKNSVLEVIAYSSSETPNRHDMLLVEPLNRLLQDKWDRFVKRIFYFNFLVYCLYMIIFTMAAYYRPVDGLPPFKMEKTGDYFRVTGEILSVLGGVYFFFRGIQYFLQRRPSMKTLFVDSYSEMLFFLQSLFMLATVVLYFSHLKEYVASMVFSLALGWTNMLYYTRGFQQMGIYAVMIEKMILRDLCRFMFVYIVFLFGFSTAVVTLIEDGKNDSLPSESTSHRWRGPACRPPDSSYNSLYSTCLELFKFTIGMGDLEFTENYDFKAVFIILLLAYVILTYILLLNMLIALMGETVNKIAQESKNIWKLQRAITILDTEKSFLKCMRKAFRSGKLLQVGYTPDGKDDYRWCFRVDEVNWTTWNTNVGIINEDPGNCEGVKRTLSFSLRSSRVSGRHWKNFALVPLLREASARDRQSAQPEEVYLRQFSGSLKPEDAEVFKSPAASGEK
T2 sequence (O35433 whole entry): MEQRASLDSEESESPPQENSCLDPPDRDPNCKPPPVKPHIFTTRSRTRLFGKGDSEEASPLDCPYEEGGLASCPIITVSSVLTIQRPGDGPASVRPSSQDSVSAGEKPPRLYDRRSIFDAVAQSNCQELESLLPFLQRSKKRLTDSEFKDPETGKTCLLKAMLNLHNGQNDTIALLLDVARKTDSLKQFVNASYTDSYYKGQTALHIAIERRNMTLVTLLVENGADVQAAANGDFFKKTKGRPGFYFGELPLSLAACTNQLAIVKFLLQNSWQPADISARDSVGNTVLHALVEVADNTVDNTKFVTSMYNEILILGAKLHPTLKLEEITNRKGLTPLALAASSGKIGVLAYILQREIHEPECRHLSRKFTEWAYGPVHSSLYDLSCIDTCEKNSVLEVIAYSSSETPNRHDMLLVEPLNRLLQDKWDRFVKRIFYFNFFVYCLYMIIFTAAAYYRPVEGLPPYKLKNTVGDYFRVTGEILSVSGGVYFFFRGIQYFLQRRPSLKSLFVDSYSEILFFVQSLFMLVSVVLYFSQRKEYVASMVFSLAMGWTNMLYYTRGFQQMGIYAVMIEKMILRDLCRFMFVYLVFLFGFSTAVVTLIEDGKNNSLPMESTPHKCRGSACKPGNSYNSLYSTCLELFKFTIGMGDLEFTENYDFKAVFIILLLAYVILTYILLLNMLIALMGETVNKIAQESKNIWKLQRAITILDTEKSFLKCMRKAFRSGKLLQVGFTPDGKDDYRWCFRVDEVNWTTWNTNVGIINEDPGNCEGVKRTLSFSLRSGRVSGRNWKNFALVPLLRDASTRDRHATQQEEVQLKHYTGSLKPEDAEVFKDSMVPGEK

| SMILES | EC50 [1] | IC50 [2] | IC50 [3] | also measured |
| --- | --- | --- | --- | --- |
| CC(C)(C)c1ccc(-c2cc(Cc3ccc4c(c3)OCCO4)ncn2)cc1 | > 4 µM | > 4 µM | 0.914 µM |  |
| FC(F)(F)c1ccc(-c2cc(Nc3ccc4cccnc4c3)ncn2)cc1 | > 4 µM | 0.0066 µM |  | IC50 [4]: 0.0003 µM; IC50 [5]: 0.0006 µM; AUC(0-inf) [6]: 0.32 µg·h/mL; clearance [7]: 3.1 L/h/kg; Vd [8]: 3 L/kg; half-life [9]: 1.7 h; Cmax [10]: 0.026 µg/mL; Tmax [11]: 5 h; AUC(0-inf) [12]: 0.094 µg·h/mL; bioavailability [13]: 6% |
| CC(C)(C)c1ccc(-c2cc(Nc3ccc4c(c3)OCCO4)ccn2)cc1 | > 4 µM | > 4 µM | > 4 µM |  |
| CC(C)(C)c1ccc(-c2cc(Sc3ccc4c(c3)OCCO4)ncn2)cc1 | > 4 µM | > 4 µM | > 4 µM |  |
| CC(C)(C)c1ccc(-c2cccc(Nc3ccc4c(c3)OCCO4)n2)cc1 | > 4 µM | > 4 µM | > 4 µM |  |
| FC(F)(F)c1ccc(-c2cc(Oc3ccc4cccnc4c3)ncn2)cc1 | > 4 µM |  |  | IC50 [4]: 0.0042 µM; IC50 [5]: 0.0037 µM; AUC(0-inf) [6]: 1.59 µg·h/mL; Vd [8]: 3 L/kg; half-life [9]: 2.8 h; Cmax [10]: 0.3 µg/mL; Tmax [11]: 1.2 h; AUC(0-inf) [12]: 2.04 µg·h/mL; bioavailability [13]: 31%; Activity [14]: Active |
| CC(C)(C)c1ccc(-c2ccnc(Nc3ccc4c(c3)OCCO4)n2)cc1 | > 4 µM | > 4 µM | > 4 µM |  |
| CC(C)(C)c1ccc(-c2cc(Nc3ccc4c(c3)OCCO4)ncn2)cc1 | > 4 µM | 0.68 µM | 0.12 µM | IC50 [4]: 0.27 µM; IC50 [5]: 0.051 µM |
| FC(F)(F)c1ccc(-c2cc(Nc3ccc4c(c3)OCCO4)ncn2)cc1 | > 4 µM | 1.2 µM | 0.43 µM | IC50 [4]: 0.25 µM; IC50 [5]: 0.12 µM |
| CC(C)(C)c1ccc(-c2cc(Oc3ccc4c(c3)OCCO4)ncn2)cc1 | > 4 µM | 0.67 µM |  |  |
| CC(C)(C)c1ccc(-c2nccc(Nc3ccc4c(c3)OCCO4)n2)cc1 | > 4 µM | > 4 µM | > 4 µM |  |
| CC(C)(C)c1ccc(-c2cc(Nc3ccc4cccnc4c3)ncn2)cc1 | > 4 µM | 0.022 µM | 0.002 µM | IC50 [4]: 0.0069 µM; IC50 [5]: 0.0019 µM; AUC(0-inf) [6]: 0.34 µg·h/mL; clearance [7]: 2.9 L/h/kg; Vd [8]: 3.1 L/kg; half-life [9]: 1.6 h; Cmax [10]: 0.034 µg/mL; Tmax [11]: 0.5 h; AUC(0-inf) [12]: 0.079 µg·h/mL; bioavailability [13]: 5% |
| CC(C)(C)c1ccc(-c2cccc(Nc3ccc4c(c3)OCCO4)c2)cc1 | > 4 µM | > 4 µM | > 4 µM |  |

Continued, in another order:

| EC50 [1] | IC50 [2] | IC50 [3] | SMILES | also measured |
| --- | --- | --- | --- | --- |
| > 4 µM | > 4 µM | 0.76 µM | CC(C)(C)c1ccc(-c2ncnc(Nc3ccc4c(c3)OCCO4)n2)cc1 |  |
| > 4 µM | > 4 µM | > 4 µM | CC(C)(C)c1ccc(-c2cncc(Nc3ccc4c(c3)OCCO4)n2)cc1 |  |
| > 4 µM | > 4 µM | 0.78 µM | CC(C)(C)c1ccc(-c2cnnc(Nc3ccc4c(c3)OCCO4)c2)cc1 |  |
| > 4 µM | > 4 µM | > 4 µM | CC(C)(C)c1ccc(/C=C2\CCCN(c3ccc4c(c3)OCCO4)C2=O)cc1 |  |
| > 4 µM | > 4 µM | 0.84 µM | CC(C)(C)c1ccc(-c2cc(Nc3ccc4c(c3)OCCO4)cnn2)cc1 |  |
| > 4 µM | 1.3 µM | 0.23 µM | CC(C)(C)c1ccc(-c2ccnc(Nc3ccc4c(c3)OCCO4)c2)cc1 |  |
| > 4 µM | 2.2 µM | > 4 µM | CN(c1ccc2c(c1)OCCO2)c1cc(-c2ccc(C(C)(C)C)cc2)ncn1 |  |
| > 4 µM | > 4 µM | 1.21 µM | CC(C)(C)c1ccc(-c2cncc(Nc3ccc4c(c3)OCCO4)c2)cc1 |  |
| > 4 µM |  |  | CC(C)(C)c1ccc(/C=C/C(=O)Nc2ccc3c(c2)OCCO3)cc1 | AUC(0-inf) [15]: 0.68 µg·h/mL |
| > 4 µM | > 4 µM | > 4 µM | CC(C)(C)c1ccc(Cc2cccn(-c3ccc4c(c3)OCCO4)c2=O)cc1 |  |
